According to ChEMBL document CHEMBL3407436, “Design and development of novel Mycobacterium tuberculosis L-alanine dehydrogenase inhibitors” (Eur J Med Chem, 2015):
≈ marks a conversion by molar mass, not a printed value.

How the values were obtained:
[1] = Inhibition of Mycobacterium tuberculosis AlaDH using L-alanine as substrate after 20 mins by spectrophotometry
In short: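 125 mM glycine-KOH buffer pH 10.2, 1 mM NAD⁺, 50 mM L-alanine, enzyme at a level set by range finding; 20 min at 37°C. NADH formation from oxidative deamination monitored continuously at 340 nm. Compounds tested at 25 to 0.5 µM; background measured without enzyme. IC₅₀ by software analysis.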

[2] = tested on: Mycobacterium tuberculosis; assay: Antimycobacterial activity against Mycobacterium tuberculosis H37Rv ATCC 27294 after 28 days by agar dilution method; assay type: functional; details: H37Rv ATCC 27294, 672 h
In short: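 Two-fold serial dilutions incorporated into Middlebrook 7H11 agar with OADC, final 50 to 0.78 µg/mL. Inoculum from fresh 7H11 slants adjusted to 1 mg/mL wet weight in 0.05% Tween 80 saline, diluted 10^-2 (~10⁷ cfu/mL). 5 µL spotted per tube; 37 °C, read after 28 days. MIC = lowest concentration completely inhibiting growth; duplicates.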

[3] = Cytotoxicity against mouse RAW264.7 cells at 50 uM after 48 hrs by MTT assay; assay type: cell-based; details: read-out: INH
In short: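 RAW 264.7 cells grown in RPMI with 10% FBS plus penicillin/streptomycin to 80-90% confluency, seeded ~5,000 cells/well on poly-L-lysine plates, 24 h at 37°C, 5% CO₂. Compounds at 50 µM for 48 h; MTT (0.5 mg/ml) added for 3 h at 37°C; formazan read at 595 nm.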

[4] = tested on: Mycobacterium tuberculosis; assay: Antimycobacterial activity against dormant Mycobacterium tuberculosis H37Rv model assessed as log reduction at 10 ug/ml incubated for 7 days measured after 28 days in presence of nutrient deprived condition; assay type: functional
In short: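 H37Rv grown in 7H9/OADC, pelleted, washed twice and resuspended in PBS in sealed bottles, starved 6 weeks at 37°C. Treated at 10 µg/ml for 7 days. Suspensions diluted 10-fold to 10^-6 in 7H9/OADC and plated in triplicate; 37°C for 28 days without agitation. Wells with visible growth scored positive, MPN calculated statistically.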

[5] = tested on: Mycobacterium tuberculosis; assay: Binding affinity to Mycobacterium tuberculosis AlaDH assessed as protein-ligand stabilization by measuring shift in melting temperature by differential scanning fluorimetry
In short: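 Thermal shift assay on MTB L-AlaDH with Sypro Orange dye in a real-time PCR instrument. Samples equilibrated at 25°C for 3 min, then heated to 95°C in 0.1°C steps with fluorescence read at each step. Tm of protein-ligand complex compared with native protein Tm.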

Structure (SMILES) | IC50 ([1]; read-out: IC50) [µM] | MIC [2] [µM] | cytotoxicity at 48 h, 50 µM [3] [%] | FC [4] | IC50 [1] | ΔTm [5] [°C]
N=C1S/C(=C\c2ccc(OCc3ccccc3)cc2)C(=O)N1c1ccc(Cl)cc1 | 7.01 | 7.42 (≈ 3.12 µg/mL) | 16.4 | – | – | –
CC(=O)N1CCc2c(sc(NC(=O)c3ccc(OCc4ccccc4)cc3)c2C(N)=O)C1 | 0.63 | 1.56 (≈ 0.701 µg/mL) | 11.6 | 2 | – | –
N=C1S/C(=C\c2ccc(OCc3ccccc3)cc2)C(=O)N1c1ccc(Br)cc1 | 22.3 | 3.35 (≈ 1.56 µg/mL) | 7.83 | – | – | –
N=C1S/C(=C\c2ccc(OCc3ccccc3)cc2)C(=O)N1c1ccccc1 | 2.27 | 16.2 (≈ 6.26 µg/mL) | 37.9 | – | – | –
CC(C)(C)OC(=O)N1CCc2c(sc(NC(=O)c3ccc(Oc4ccccc4)cc3)c2C(N)=O)C1 | 1.12 | 6.33 (≈ 3.12 µg/mL) | 26.9 | 2 | – | –
COc1c(N2C[C@@H]3CCCN[C@@H]3C2)c(F)cc2c(=O)c(C(=O)O)cn(C3CC3)c12 [MOXIFLOXACIN] | – | 1.24 (≈ 0.498 µg/mL) | – | 2.5 | Not Active | –
NC(=O)c1c(NC(=O)c2ccc(OCc3ccccc3)cc2)sc2c1CCN(C(=O)c1ccccc1)C2 | 0.8 | 12.9 (≈ 6.62 µg/mL) | 13.7 | 2 | – | –
N=C1S/C(=C\c2ccc(OCc3ccccc3)cc2)C(=O)N1c1cccc([N+](=O)[O-])c1 | 5.56 | 14.5 (≈ 6.26 µg/mL) | 52.9 | – | – | –
NC(=O)c1c(NC(=O)c2ccc(Oc3ccccc3)cc2)sc2c1CCN(Cc1ccccc1)C2 | 0.78 | 3.58 (≈ 1.73 µg/mL) | 23.6 | 2 | – | –
N#C/C(=C\c1cccs1)c1nc2cc([N+](=O)[O-])ccc2[nH]1 | 21.3 | – | – | – | – | –
Cc1cccc(C)c1N1C(=N)S/C(=C\c2ccc(OCc3ccccc3)cc2)C1=O | 1.74 | 60.4 (≈ 25 µg/mL) | 38.7 | 2 | – | 1.4
NC(=O)c1c(NC(=O)c2ccc(Cl)cc2)sc2c1CCN(Cc1ccccc1)C2 | 1.14 | 3.67 (≈ 1.56 µg/mL) | 11.1 | 2 | – | –
CC(C)(C)OC(=O)N1CCc2c(sc(NC(=O)c3ccc(OCc4ccccc4)cc3)c2C(N)=O)C1 | 0.64 | 1.53 (≈ 0.777 µg/mL) | 52.1 | 2 | – | –
CC(=O)N1CCc2c(sc(NC(=O)C3CC3)c2C(N)=O)C1 | 20.1 | – | – | – | – | –
Cc1ccc(C)c(N2C(=N)S/C(=C\c3ccc(OCc4ccccc4)cc3)C2=O)c1 | 1.34 | 15.1 (≈ 6.26 µg/mL) | 45.8 | 2 | – | 4.6
CN1CCc2c(sc(NC(=O)c3ccc(Oc4ccccc4)cc3)c2C(N)=O)C1 | 0.73 | 1.85 (≈ 0.754 µg/mL) | 58.9 | 2 | – | –
N=C1S/C(=C\c2ccc(OCc3ccccc3)cc2)C(=O)N1c1ncc([N+](=O)[O-])s1 | 6.77 | – | – | – | – | –
CN1CCc2c(sc(NC(=O)c3ccc(Cl)cc3)c2C(N)=O)C1 | 0.67 | 8.95 (≈ 3.13 µg/mL) | 38.5 | 2 | – | –
N=C1S/C(=C\c2ccc(OCc3ccccc3)cc2)C(=O)N1c1ccc(F)cc1 | 8.55 | 7.72 (≈ 3.12 µg/mL) | 10.5 | 2 | – | –
NNC(=O)c1ccncc1 [ISONIAZID] | – | 0.72 (≈ 0.0987 µg/mL) | – | 1.2 | Not Active | –

Structure (SMILES) | IC50 ([1]; read-out: IC50) [µM] | MIC [2] [µM] | cytotoxicity at 48 h, 50 µM [3] [%] | FC [4] | IC50 [1] | ΔTm [5] [°C]
N=C1S/C(=C\c2ccc(OCc3ccccc3)cc2)C(=O)N1c1ccccn1 | 2.12 | 8.06 (≈ 3.12 µg/mL) | 37.2 | 2 | – | –
CC(C)(C)OC(=O)N1CCc2c(sc(NC(=O)c3ccc(Cl)cc3)c2C(N)=O)C1 | 0.58 | 1.79 (≈ 0.78 µg/mL) | 37.3 | – | – | 1.8
NC(=O)c1c(NC(=O)c2ccc(Cl)cc2)sc2c1CCN(C(=O)c1ccccc1)C2 | 1.5 | 28.5 (≈ 12.5 µg/mL) | 42.5 | 2 | – | –
CC(=O)N1CCc2c(sc(NC(=O)c3ccc(Oc4ccccc4)cc3)c2C(N)=O)C1 | 0.66 | 6.11 (≈ 2.66 µg/mL) | 32.9 | – | – | –
Cc1cccc(N2C(=N)S/C(=C\c3ccc(OCc4ccccc4)cc3)C2=O)n1 | 9.44 | 1.94 (≈ 0.779 µg/mL) | 25.1 | – | – | –
CC[C@@H](CO)NCCN[C@@H](CC)CO [ETHAMBUTOL] | – | 7.64 (≈ 1.56 µg/mL) | – | – | Not Active | –
N=C1S/C(=C\c2ccc(OCc3ccccc3)cc2)C(=O)N1c1ncccn1 | 7.52 | 4.02 (≈ 1.56 µg/mL) | 26.6 | – | – | –
COc1ccc(NC(=O)N2CCc3c(sc(NC(=O)c4ccc([N+](=O)[O-])s4)c3C(N)=O)C2)cc1 | 8.17 | – | – | – | – | –
N=C1S/C(=C\c2ccc(OCc3ccccc3)cc2)C(=O)N1c1ccc(Cl)cc1Cl | 3.49 | 13.8 (≈ 6.27 µg/mL) | 13.8 | 2 | – | –
Cc1c(Cl)cccc1N1C(=N)S/C(=C\c2ccc(OCc3ccccc3)cc2)C1=O | 13 | 14.4 (≈ 6.26 µg/mL) | 59.7 | – | – | –
N=C1S/C(=C\c2ccc(OCc3ccccc3)cc2)C(=O)N1c1ccc([N+](=O)[O-])cc1 | 6.16 | 7.23 (≈ 3.12 µg/mL) | 17.3 | – | – | –
NC(=O)c1c(NC(=O)c2ccc(Oc3ccccc3)cc2)sc2c1CCN(C(=O)c1ccccc1)C2 | 1.11 | 3.47 (≈ 1.73 µg/mL) | 4.71 | 2 | – | –
CC(=O)N1CCc2c(sc(NC(=O)c3ccc(Cl)cc3)c2C(N)=O)C1 | 0.64 | 4.13 (≈ 1.56 µg/mL) | 38.4 | – | – | 1.7
NC(=O)c1c(NC(=O)c2ccc(OCc3ccccc3)cc2)sc2c1CCN(Cc1ccccc1)C2 | 0.81 | 12.6 (≈ 6.26 µg/mL) | 24 | 2 | – | –
N=C1S/C(=C\c2ccc(OCc3ccccc3)cc2)C(=O)N1c1ccccc1[N+](=O)[O-] | 15 | 58 (≈ 25 µg/mL) | 24.4 | 2 | – | –
CCc1nc(Nc2ccccc2)c2c3c(sc2n1)CCCC3 | 15.1 | – | – | – | – | –
CO[C@H]1/C=C/O[C@@]2(C)Oc3c(C)c(O)c4c(O)c(c(/C=N/N5CCN(C)CC5)c(O)c4c3C2=O)NC(=O)/C(C)=C\C=C\[C@H](C)[C@H](O)[C@@H](C)[C@@H](O)[C@@H](C)[C@H](OC(C)=O)[C@@H]1C [RIFAMPIN] | – | 0.15 (≈ 0.123 µg/mL) | – | 2 | Not Active | –
CN1CCc2c(sc(NC(=O)c3ccc(OCc4ccccc4)cc3)c2C(N)=O)C1 | 1.22 | 15.3 (≈ 6.47 µg/mL) | 37.6 | 2 | – | –
Cc1ccc(N2C(=N)S/C(=C\c3ccc(OCc4ccccc4)cc3)C2=O)c(C)c1 | 6.08 | 1.88 (≈ 0.779 µg/mL) | 36.8 | – | – | –
